In ChEMBL document CHEMBL3407438, “Discovery of potent, orally bioavailable, small-molecule inhibitors of WNT signaling from a cell-based pathway screen” (J Med Chem, 2015):
The source made the active and inactive calls. The rule behind the calls is not given here.

Legend:
[1] = Drug metabolism in human liver microsome at 10 uM after 30 mins by LC-MS analysis; format: ADME; settings: liver microsomes, read-out: Drug metabolism
[2] = Drug metabolism in mouse liver microsome at 10 uM after 30 mins by LC-MS analysis; format: ADME; settings: liver microsomes, read-out: Drug metabolism
[3] = Inhibition of WNT signaling in human 7dF3 cells preincubated at 20 uM for 2 hrs before beta-estradiol addition measured after 24 hrs by luciferase reporter assay; format: cell-based
[4] = Cytotoxicity against human 7dF3 cells; format: cell-based
cells = format: cell-based; settings: Homo sapiens, 7dF3
[5] = Dissociation constant, pKa of the compound; format: physicochemical
[6] = Inhibition of WNT signaling in human T-Rex HEK293 Tet-O cells harboring constitutively active deltaN-LRP6 after 4 days by luciferase reporter assay; format: cell-based; settings: HEK293, 96 h
Procedure, shortened: (§1)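 HEK293 T-Rex Tet-O cells stably carrying TCF-firefly luciferase-IRES-GFP reporter plus Tet-inducible cDNA (ΔN-LRP6, Dvl2, Axin-GID, ΔN-β-catenin or VP16-TCF4) introduced by FLP-FRT recombination; seeded from frozen at 40 000/well; day 3 compound added, eight concentrations 30 μM to 14 nM (final), with doxycycline hyclate; day 4 cells lysed, firefly luciferase luminescence read.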

[7] = Inhibition of WNT signaling in human T-Rex HEK293 Tet-O cells harboring Dvl2 after 4 days by luciferase reporter assay; format: cell-based; settings: HEK293, 96 h; procedure, shortened: as §1
[8] = Inhibition of WNT signaling in human T-Rex HEK293 Tet-O cells harboring dominant negative form of Axin GSK3beta-interacting domain after 4 days by luciferase reporter assay; format: cell-based; settings: HEK293, 96 h; procedure, shortened: as §1
[9] = Inhibition of WNT signaling in human T-Rex HEK293 Tet-O cells harboring degradation resistant form of beta-catenin after 4 days by luciferase reporter assay; format: cell-based; settings: HEK293, 96 h; procedure, shortened: as §1
[10] = Inhibition of WNT signaling in human T-Rex HEK293 Tet-O cells harboring constitutively active VP16-TCF in absence of beta-catenin after 4 days by luciferase reporter assay; format: cell-based; settings: HEK293, 96 h; procedure, shortened: as §1
[11] = Aqueous solubility of the compound; format: physicochemical; settings: buffer
[12] = Apparent permeability in human Caco2 cells after 2 hrs by LC-MS/MS analysis; format: ADME, cell-based, Caco-2; settings: caco-2, 2 h
[13] = target: Voltage-gated inwardly rectifying potassium channel KCNH2 (Homo sapiens, UniProt Q12809); experiment: Inhibition of human ERG
Voltage-gated inwardly rectifying potassium channel KCNH2, sequence (Q12809 whole entry): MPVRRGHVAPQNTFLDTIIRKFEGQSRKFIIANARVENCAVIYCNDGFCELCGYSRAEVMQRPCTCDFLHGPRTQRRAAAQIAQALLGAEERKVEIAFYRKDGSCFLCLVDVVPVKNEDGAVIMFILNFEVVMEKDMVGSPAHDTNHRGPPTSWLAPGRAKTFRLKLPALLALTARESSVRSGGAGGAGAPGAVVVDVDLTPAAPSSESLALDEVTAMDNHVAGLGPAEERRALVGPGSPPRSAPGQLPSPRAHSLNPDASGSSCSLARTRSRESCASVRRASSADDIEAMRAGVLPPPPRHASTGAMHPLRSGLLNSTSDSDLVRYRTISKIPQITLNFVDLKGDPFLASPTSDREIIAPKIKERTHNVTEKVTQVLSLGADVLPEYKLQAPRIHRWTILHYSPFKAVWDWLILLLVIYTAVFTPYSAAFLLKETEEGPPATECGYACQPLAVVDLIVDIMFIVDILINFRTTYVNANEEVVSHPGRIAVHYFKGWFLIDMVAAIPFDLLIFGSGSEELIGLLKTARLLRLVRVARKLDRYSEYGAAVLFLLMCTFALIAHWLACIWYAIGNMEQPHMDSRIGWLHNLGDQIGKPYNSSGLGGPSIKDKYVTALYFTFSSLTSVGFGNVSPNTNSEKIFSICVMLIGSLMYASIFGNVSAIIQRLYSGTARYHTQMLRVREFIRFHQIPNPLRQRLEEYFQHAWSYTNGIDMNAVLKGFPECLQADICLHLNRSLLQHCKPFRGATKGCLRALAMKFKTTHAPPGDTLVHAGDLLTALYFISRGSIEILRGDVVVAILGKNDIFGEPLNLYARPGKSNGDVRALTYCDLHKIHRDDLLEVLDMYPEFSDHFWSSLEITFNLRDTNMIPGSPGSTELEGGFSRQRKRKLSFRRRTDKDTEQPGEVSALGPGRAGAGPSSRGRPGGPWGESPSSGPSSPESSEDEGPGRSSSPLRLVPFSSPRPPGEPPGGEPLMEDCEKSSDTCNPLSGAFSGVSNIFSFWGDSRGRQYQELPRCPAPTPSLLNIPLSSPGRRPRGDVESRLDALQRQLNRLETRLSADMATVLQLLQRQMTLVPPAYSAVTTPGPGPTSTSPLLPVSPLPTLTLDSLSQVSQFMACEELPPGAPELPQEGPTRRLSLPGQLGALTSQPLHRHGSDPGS

Cytochrome P450 2C9 = Cytochrome P450 2C9 (Homo sapiens, UniProt P11712); experiment: Inhibition of CYP2C9 (unknown origin); format: ADME; settings: human
Cytochrome P450 2C9, sequence (P11712 whole entry): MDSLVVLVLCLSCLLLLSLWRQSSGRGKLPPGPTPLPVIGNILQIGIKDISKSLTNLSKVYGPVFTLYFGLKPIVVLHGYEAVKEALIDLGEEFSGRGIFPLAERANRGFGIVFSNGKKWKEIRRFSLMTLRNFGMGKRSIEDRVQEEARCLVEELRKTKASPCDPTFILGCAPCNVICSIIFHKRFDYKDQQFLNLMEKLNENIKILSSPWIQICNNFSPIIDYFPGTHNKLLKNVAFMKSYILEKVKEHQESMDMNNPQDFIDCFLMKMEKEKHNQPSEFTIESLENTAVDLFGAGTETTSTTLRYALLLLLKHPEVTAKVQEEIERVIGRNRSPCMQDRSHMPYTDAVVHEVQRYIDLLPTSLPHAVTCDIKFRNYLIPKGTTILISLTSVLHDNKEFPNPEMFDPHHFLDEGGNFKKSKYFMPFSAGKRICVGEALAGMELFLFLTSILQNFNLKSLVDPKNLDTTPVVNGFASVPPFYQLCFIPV

Cytochrome P450 1A2 = target: T1, Cytochrome P450 1A2 (Homo sapiens, UniProt P05177); experiment: Inhibition of CYP1A2 (unknown origin); format: ADME
T1 sequence (P05177 whole entry): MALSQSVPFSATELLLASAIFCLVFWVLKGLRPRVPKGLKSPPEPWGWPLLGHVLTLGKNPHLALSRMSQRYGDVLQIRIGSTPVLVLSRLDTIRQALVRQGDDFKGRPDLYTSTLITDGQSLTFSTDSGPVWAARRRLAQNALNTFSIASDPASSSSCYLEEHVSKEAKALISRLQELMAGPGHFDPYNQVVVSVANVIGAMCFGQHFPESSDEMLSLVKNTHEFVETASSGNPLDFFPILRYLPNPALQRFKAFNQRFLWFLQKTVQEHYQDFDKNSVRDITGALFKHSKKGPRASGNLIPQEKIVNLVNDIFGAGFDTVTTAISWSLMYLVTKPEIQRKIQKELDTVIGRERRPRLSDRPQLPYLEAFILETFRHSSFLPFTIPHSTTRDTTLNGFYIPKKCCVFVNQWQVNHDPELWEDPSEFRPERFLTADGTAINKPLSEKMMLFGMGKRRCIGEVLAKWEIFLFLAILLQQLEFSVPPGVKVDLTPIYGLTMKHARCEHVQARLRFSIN

Cytochrome P450 2C8 = target: T2, Cytochrome P450 2C8 (Homo sapiens, UniProt P10632); experiment: Inhibition of CYP2C8 (unknown origin); format: ADME
T2 sequence (P10632 whole entry): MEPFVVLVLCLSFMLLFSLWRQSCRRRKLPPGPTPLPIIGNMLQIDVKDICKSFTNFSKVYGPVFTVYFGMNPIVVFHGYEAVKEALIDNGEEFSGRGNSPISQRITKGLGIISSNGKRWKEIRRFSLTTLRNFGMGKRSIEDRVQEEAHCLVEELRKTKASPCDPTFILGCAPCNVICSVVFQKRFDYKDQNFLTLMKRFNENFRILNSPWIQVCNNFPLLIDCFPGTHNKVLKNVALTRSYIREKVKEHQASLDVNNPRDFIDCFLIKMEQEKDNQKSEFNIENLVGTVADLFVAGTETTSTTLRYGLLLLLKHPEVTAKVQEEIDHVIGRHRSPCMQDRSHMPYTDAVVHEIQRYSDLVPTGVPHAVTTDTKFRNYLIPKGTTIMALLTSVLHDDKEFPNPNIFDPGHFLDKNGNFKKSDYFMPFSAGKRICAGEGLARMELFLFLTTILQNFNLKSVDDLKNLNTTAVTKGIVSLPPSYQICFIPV

Cytochrome P450 3A4 = Cytochrome P450 3A4 (Homo sapiens, UniProt P08684); experiment: Inhibition of CYP3A4 (unknown origin); format: ADME
Cytochrome P450 3A4, sequence (P08684 whole entry): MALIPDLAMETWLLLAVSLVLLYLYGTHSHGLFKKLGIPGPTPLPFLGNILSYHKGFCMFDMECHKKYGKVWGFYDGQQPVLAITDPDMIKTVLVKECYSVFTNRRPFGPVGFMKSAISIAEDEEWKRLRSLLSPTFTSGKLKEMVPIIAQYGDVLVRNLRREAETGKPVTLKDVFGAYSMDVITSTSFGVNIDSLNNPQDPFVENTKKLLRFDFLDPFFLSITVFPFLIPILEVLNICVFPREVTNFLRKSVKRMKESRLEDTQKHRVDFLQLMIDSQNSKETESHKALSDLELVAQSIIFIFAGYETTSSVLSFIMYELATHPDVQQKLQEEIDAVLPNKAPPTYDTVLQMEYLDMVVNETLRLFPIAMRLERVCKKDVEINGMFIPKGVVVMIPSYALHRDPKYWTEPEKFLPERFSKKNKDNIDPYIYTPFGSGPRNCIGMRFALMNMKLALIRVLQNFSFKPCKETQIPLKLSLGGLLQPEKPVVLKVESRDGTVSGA

Cytochrome P450 2C19 = Cytochrome P450 2C19 (Homo sapiens, UniProt P33261); experiment: Inhibition of CYP2C19 (unknown origin); format: ADME
Cytochrome P450 2C19, sequence (P33261 whole entry): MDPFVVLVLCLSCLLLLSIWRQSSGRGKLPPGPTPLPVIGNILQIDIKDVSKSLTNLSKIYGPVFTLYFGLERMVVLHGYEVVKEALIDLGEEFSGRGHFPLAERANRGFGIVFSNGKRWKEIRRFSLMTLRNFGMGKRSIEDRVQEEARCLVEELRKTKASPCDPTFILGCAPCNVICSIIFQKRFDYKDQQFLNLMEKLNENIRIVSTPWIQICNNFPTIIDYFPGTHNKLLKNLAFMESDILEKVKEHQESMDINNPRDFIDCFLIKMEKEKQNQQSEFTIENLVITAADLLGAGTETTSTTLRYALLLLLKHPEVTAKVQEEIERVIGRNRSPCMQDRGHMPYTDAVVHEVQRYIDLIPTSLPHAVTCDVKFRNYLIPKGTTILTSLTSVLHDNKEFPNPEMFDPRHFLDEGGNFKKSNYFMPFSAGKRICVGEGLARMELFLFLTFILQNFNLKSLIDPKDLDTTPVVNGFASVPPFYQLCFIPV

Cytochrome P450 2D6 = Cytochrome P450 2D6 (Homo sapiens, UniProt P10635); experiment: Inhibition of CYP2D6 (unknown origin); format: ADME
Cytochrome P450 2D6, sequence (P10635 whole entry): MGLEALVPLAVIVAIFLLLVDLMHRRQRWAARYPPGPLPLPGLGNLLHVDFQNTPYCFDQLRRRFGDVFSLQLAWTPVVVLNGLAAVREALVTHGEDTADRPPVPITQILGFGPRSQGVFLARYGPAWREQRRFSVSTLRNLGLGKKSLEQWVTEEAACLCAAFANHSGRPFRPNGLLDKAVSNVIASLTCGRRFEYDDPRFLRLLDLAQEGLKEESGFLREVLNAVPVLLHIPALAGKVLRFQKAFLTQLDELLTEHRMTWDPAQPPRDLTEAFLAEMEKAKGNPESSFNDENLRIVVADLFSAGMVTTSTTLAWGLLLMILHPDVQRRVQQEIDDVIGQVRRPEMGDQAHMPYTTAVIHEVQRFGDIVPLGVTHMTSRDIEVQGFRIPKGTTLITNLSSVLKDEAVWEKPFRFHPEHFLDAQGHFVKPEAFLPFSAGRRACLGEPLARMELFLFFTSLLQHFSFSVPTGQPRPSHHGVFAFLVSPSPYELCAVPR

- metabolised at 0.5 h, 10 µM [1]: 22%
- metabolised at 0.5 h, 10 µM [2]: 41%
- IC50 (cells): 1760 nM
- pKa [5]: 3.5
- IC50 [6]: 910 nM
- IC50 [7]: 1200 nM
- IC50 [8]: 1500 nM
- IC50 [9]: 2730 nM
- IC50 [10]: 7.61 µM
- solubility [11]: > 1 mg/mL
- Papp [12]: 36 ×10⁻⁶ cm/s
- inhibition (INH) (Cytochrome P450 2C9): Not Active
- inhibition (INH) (Cytochrome P450 1A2): Not Active
- inhibition (INH) (Cytochrome P450 2C8): Not Active
- IC50 (Cytochrome P450 3A4): 7 µM
- inhibition (INH) (Cytochrome P450 2C19): Not Active
- inhibition (INH) (Cytochrome P450 2D6): Not Active
SMILES: NC(=O)C1CCN(c2c(Cl)cncc2Cl)CC1
- inhibition [3]: Active
- Activity [4]: Non-toxic
- IC50 [13]: > 10 µM
